Values joined by “and” are separate entries in the source; they are usually repeats but may differ in a detail not shown here. Identical values can stand only once.
Tests used:
[1] = system: Fibroblast; assay: Multiplex assay against human fibroblast; type: toxicity, cell-based; conditions: number of replicates 2
Summary of the method: (§1)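 Live cells carried four stains from seeding: Hoechst33342, BioTracker Green Microtubule Cytoskeleton Dye, MitoTracker Red and Annexin V Alexa Fluor 680. They were imaged on a CQ1 microscope at 37°C and 5% CO2 after compound addition. Using CellPathfinder machine-learning gating, cells were split into Hoechst high-intensity objects or normal cells, normal cells into healthy, pyknosed or fragmented nuclei, and pyknosed cells into mitotic or apoptotic; tubulin, mitochondrial-mass and membrane-permeability phenotypes are per cents of healthy-nucleus cells.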

[2] = system: HEK-293T; assay: Multiplex assay against HEK293T; type: toxicity, cell-based; conditions: human, number of replicates 2; summary of the method: as §1
[3] = 12 h, 1 µM, compound concentration 1 uM
[4] = 12 h, 10 µM, compound concentration 10 uM
[5] = 24 h, 1 µM, compound concentration 1 uM
[6] = 24 h, 10 µM, compound concentration 10 uM
[7] = 48 h, 1 µM, compound concentration 1 uM
[8] = 48 h, 10 µM, compound concentration 10 uM

Structure (SMILES): Fc1cccc(-n2cnc3c(NCc4nc5ccc(F)c(F)c5[nH]4)nc(N4CCOCC4)nc32)c1
- Population Apoptotic (%) [1, 3]: 46% and 50%
- Population Fragmented Nuclei (%) [1, 3]: 8% and 5%
- Population Healthy Nuclei (%) [1, 3]: 78% and 65%
- Population Hoechst High Intensity Objects (%) [1, 3]: 0%
- Population Membrane Permeable-Phenotype (%) [1, 3]: 5% and 4%
- Population Mitochondria Different-Phenotype (%) [1, 3]: 0%
- Population Mitotic Cells (%) [1, 3]: 53% and 49%
- Population Normal (%) [1, 3]: 99% and 100%
- Population Pyknosed Nuclei (%) [1, 3]: 12% and 28%
- Population Tubulin-Different-Phenotype (%) [1, 3]: 21% and 15%
- Total Cell Count [1, 3]: 211 and 198
- Population Apoptotic (%) [1, 4]: 55% and 40%
- Population Fragmented Nuclei (%) [1, 4]: 6% and 10%
- Population Healthy Nuclei (%) [1, 4]: 63% and 68%
- Population Hoechst High Intensity Objects (%) [1, 4]: 0%
- Population Membrane Permeable-Phenotype (%) [1, 4]: 6% and 8%
- Population Mitochondria Different-Phenotype (%) [1, 4]: 21% and 11%
- Population Mitotic Cells (%) [1, 4]: 44% and 60%
- Population Normal (%) [1, 4]: 99% and 100%
- Population Pyknosed Nuclei (%) [1, 4]: 29% and 21%
- Population Tubulin-Different-Phenotype (%) [1, 4]: 72% and 75%
- Total Cell Count [1, 4]: 152 and 213
- Population Apoptotic (%) [1, 5]: 85% and 72%
- Population Fragmented Nuclei (%) [1, 5]: 12% and 10%
- Population Healthy Nuclei (%) [1, 5]: 44% and 66%
- Population Hoechst High Intensity Objects (%) [1, 5]: 0%
- Population Membrane Permeable-Phenotype (%) [1, 5]: 13% and 5%
- Population Mitochondria Different-Phenotype (%) [1, 5]: 0%
- Population Mitotic Cells (%) [1, 5]: 14% and 27%
- Population Normal (%) [1, 5]: 100% and 99%
- Population Pyknosed Nuclei (%) [1, 5]: 42% and 22%
- Population Tubulin-Different-Phenotype (%) [1, 5]: 25% and 36%
- Total Cell Count [1, 5]: 197 and 196
- Population Apoptotic (%) [1, 6]: 44% and 42%
- Population Hoechst High Intensity Objects (%) [1, 6]: 0%
- Population Mitochondria Different-Phenotype (%) [1, 6]: 57% and 31%
- Population Mitotic Cells (%) [1, 6]: 55% and 57%
- Population Normal (%) [1, 6]: 100% and 99%
- Population Pyknosed Nuclei (%) [1, 6]: 27% and 17%
- Population Tubulin-Different-Phenotype (%) [1, 6]: 100% and 74%
- Population Apoptotic (%) [1, 7]: 85% and 90%
- Population Fragmented Nuclei (%) [1, 7]: 12% and 10%
- Population Healthy Nuclei (%) [1, 7]: 21% and 20%
- Population Hoechst High Intensity Objects (%) [1, 7]: 2% and 0%
- Population Membrane Permeable-Phenotype (%) [1, 7]: 13% and 17%
- Population Mitochondria Different-Phenotype (%) [1, 7]: 2%
- Population Mitotic Cells (%) [1, 7]: 14% and 9%
- Population Normal (%) [1, 7]: 97% and 99%
- Population Pyknosed Nuclei (%) [1, 7]: 66% and 68%
- Population Tubulin-Different-Phenotype (%) [1, 7]: 47% and 28%
- Total Cell Count [1, 7]: 172 and 174
- Population Apoptotic (%) [1, 8]: 77% and 73%
- Population Fragmented Nuclei (%) [1, 8]: 11% and 14%
- Population Healthy Nuclei (%) [1, 8]: 60% and 65%
- Population Hoechst High Intensity Objects (%) [1, 8]: 0%
- Population Membrane Permeable-Phenotype (%) [1, 8]: 1% and 2%
- Population Mitochondria Different-Phenotype (%) [1, 8]: 27% and 23%
- Population Mitotic Cells (%) [1, 8]: 22% and 26%
- Population Normal (%) [1, 8]: 100%
- Population Pyknosed Nuclei (%) [1, 8]: 28% and 19%
- Population Tubulin-Different-Phenotype (%) [1, 8]: 72% and 75%
- Total Cell Count [1, 8]: 140 and 207
- Population Apoptotic (%) [2, 3]: 54% and 71%
- Population Fragmented Nuclei (%) [2, 3]: 7% and 5%
- Population Healthy Nuclei (%) [2, 3]: 81% and 64%
- Population Hoechst High Intensity Objects (%) [2, 3]: 12% and 18%
- Population Membrane Permeable-Phenotype (%) [2, 3]: 2%
- Population Mitochondria Different-Phenotype (%) [2, 3]: 61% and 54%
- Population Mitotic Cells (%) [2, 3]: 45% and 28%
- Population Normal (%) [2, 3]: 87% and 81%
- Population Pyknosed Nuclei (%) [2, 3]: 10% and 29%
- Population Tubulin-Different-Phenotype (%) [2, 3]: 86% and 80%
- Total Cell Count [2, 3]: 334 and 362
- Population Apoptotic (%) [2, 4]: 69% and 80%
- Population Fragmented Nuclei (%) [2, 4]: 1% and 4%
- Population Healthy Nuclei (%) [2, 4]: 80% and 73%
- Population Hoechst High Intensity Objects (%) [2, 4]: 6% and 11%
- Population Membrane Permeable-Phenotype (%) [2, 4]: 2% and 3%
- Population Mitochondria Different-Phenotype (%) [2, 4]: 81% and 68%
- Population Mitotic Cells (%) [2, 4]: 30% and 20%
- Population Normal (%) [2, 4]: 93% and 88%
- Population Pyknosed Nuclei (%) [2, 4]: 18% and 22%
- Population Tubulin-Different-Phenotype (%) [2, 4]: 94%
- Total Cell Count [2, 4]: 319 and 328
- Population Apoptotic (%) [2, 5]: 65% and 77%
- Population Fragmented Nuclei (%) [2, 5]: 3% and 7%
- Population Healthy Nuclei (%) [2, 5]: 83% and 57%
- Population Hoechst High Intensity Objects (%) [2, 5]: 22% and 24%
- Population Membrane Permeable-Phenotype (%) [2, 5]: 0% and 1%

From ChEMBL document CHEMBL5303300, “EUbOPEN Chemogenomics Library - Multiplex” (2023)
